Measured values published in the array DNA melting data of Ke et al. (doi:10.1101/2024.01.08.574731).

Key:
[1] = folding enthalpy; higher = less favourable; fluorescence melt of hairpins on a sequencing array, two-state fit; conditions: sodium 0.088 M
Summary of the method: (§1)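 Melting temperature and folding enthalpy were derived from bootstrapped two-state fits. The fitted temperatures were raised by 9.35 °C to agree with UV melts, and four replicates were combined by inverse variance. The underlying data were Cy3 fluorescence images of library hairpins, with annealed Cy3 and quencher oligos, on a sequenced MiSeq flow cell in 50 mM Na-HEPES pH 8.0, 25 mM NaCl, taken in 2.5 °C steps up to 60 °C, normalised to pre-quench Cy3 and to control constructs.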

[2] = melting temperature; fluorescence melt of hairpins on a sequencing array, two-state fit, raised by 9.35 °C to match UV melts; conditions: sodium 0.088 M
Summary of the method: as §1

Sequence | folding enthalpy [1] | Tm [2]
GATCCCGACGGGGATC ((((((....)))))) | -27.8 kcal/mol | 65.8 °C
GATCCCGACTGGGATC ((((((....)))))) | -38.5 kcal/mol | 65.8 °C
GATCCCGCTGGGATC ((((((...)))))) | -37.4 kcal/mol | 63.2 °C
GATCCCGGAAACGAGATC ((((.((....)).)))) | -29.6 kcal/mol | 41.7 °C
GATCCCGGAAACGGAATC (((.(((....))).))) | -24.7 kcal/mol | 40.1 °C
GATCCCGGAGGGGATC ((((((....)))))) | -19.4 kcal/mol | 65.8 °C
GATCCCGGTGGGATC ((((((...)))))) | -29.6 kcal/mol | 65.7 °C
GATCCCGTTGGGATC ((((((...)))))) | -31.5 kcal/mol | 64.4 °C
GATCCCGTTTGGGATC ((((((....)))))) | -43.4 kcal/mol | 63.6 °C
GATCCCTACCGGGATC ((((((....)))))) | -32.7 kcal/mol | 61.9 °C
GATCCCTATTGGGATC ((((((....)))))) | -43.1 kcal/mol | 62.8 °C
GATCCCTCACGGGATC ((((((....)))))) | -39.5 kcal/mol | 59 °C
GATCCCTCTAGGGATC ((((((....)))))) | -33.9 kcal/mol | 66.6 °C
GATCCCTCTGGGATC ((((((...)))))) | -31.3 kcal/mol | 66.6 °C
GATCCCTGCCGGGATC ((((((....)))))) | -42.8 kcal/mol | 60 °C
GATCCCTGGTGGGATC ((((((....)))))) | -31.1 kcal/mol | 58.1 °C
GATCCCTGTTGGGATC ((((((....)))))) | -42.8 kcal/mol | 62 °C
GATCCCTTCAGGGATC ((((((....)))))) | -31.4 kcal/mol | 68.3 °C
GATCCCTTCCGGGATC ((((((....)))))) | -35.3 kcal/mol | 59.5 °C
GATCCCTTCTGGGATC ((((((....)))))) | -39.1 kcal/mol | 62.5 °C
GATCCCTTGGGGATC ((((((...)))))) | -33 kcal/mol | 60.1 °C
GATCCGAACACGGATC ((((((....)))))) | -36.6 kcal/mol | 57.2 °C
GATCCGAACGCGGATC ((((((....)))))) | -39.6 kcal/mol | 55.1 °C
GATCCGAATGCGGATC ((((((....)))))) | -37.8 kcal/mol | 54.1 °C

Sequence | folding enthalpy [1] | Tm [2]
GATCCGACCGCGGATC ((((((....)))))) | -34.6 kcal/mol | 56.8 °C
GATCCGACGACGGATC ((((((....)))))) | -36.6 kcal/mol | 56.7 °C
GATCCGAGCACGGATC ((((((....)))))) | -38.2 kcal/mol | 58.5 °C
GATCCGAGCGCGGATC ((((((....)))))) | -42.4 kcal/mol | 58.8 °C
GATCCGAGTACGGATC ((((((....)))))) | -40.8 kcal/mol | 58.6 °C
GATCCGATATCGGATC ((((((....)))))) | -39.9 kcal/mol | 59.2 °C
GATCCGATCACGGATC ((((((....)))))) | -40.6 kcal/mol | 59.5 °C
GATCCGCACCCGGATC ((((((....)))))) | -38.6 kcal/mol | 55.4 °C
GATCCGCCAGCGGATC ((((((....)))))) | -44.9 kcal/mol | 65.2 °C
GATCCGCCCCCGGATC ((((((....)))))) | -40.6 kcal/mol | 56.5 °C
GATCCGCCCTCGGATC ((((((....)))))) | -40.6 kcal/mol | 57.1 °C
GATCCGCGAAAGCGTATC (((.(((....))).))) | -18.4 kcal/mol | 43.4 °C
GATCCGCGACGGATC ((((((...)))))) | -39 kcal/mol | 57.9 °C
GATCCGGAAGCGGATC ((((((....)))))) | -33.2 kcal/mol | 59.8 °C
GATCCGGACCCGGATC ((((((....)))))) | -36.9 kcal/mol | 61.1 °C
GATCCGGAGACGGATC ((((((....)))))) | -32.9 kcal/mol | 63.6 °C
GATCCGGAGGCGGATC ((((((....)))))) | -33.4 kcal/mol | 57.8 °C
GATCCGGATGCGGATC ((((((....)))))) | -35.4 kcal/mol | 58.5 °C
GATCCGGATTCGGATC ((((((....)))))) | -35.7 kcal/mol | 59.1 °C
GATCCGGCAACGGATC ((((((....)))))) | -35 kcal/mol | 67.8 °C
GATCCGGCACCGGATC ((((((....)))))) | -44 kcal/mol | 63.8 °C
GATCCGGCCTCGGATC ((((((....)))))) | -42.1 kcal/mol | 58.7 °C
GATCCGGGAAACCGGACC (.(((((....))))).) | -13.2 kcal/mol | 44.1 °C
GATCCGGGAAACTGGGTC ((.((.(....).)).)) | -30.1 kcal/mol | 40 °C

Sequence | folding enthalpy [1] | Tm [2]
GATCCGGGAACGGATC ((((((....)))))) | -33.4 kcal/mol | 66.1 °C
GATCCGGGAGCGGATC ((((((....)))))) | -37.4 kcal/mol | 61.1 °C
GATCCGGGCACGGATC ((((((....)))))) | -31.1 kcal/mol | 67.8 °C
GATCCGGGCCGGATC ((((((...)))))) | -46.2 kcal/mol | 60.3 °C
GATCCGGGGCGGATC ((((((...)))))) | -37.2 kcal/mol | 56 °C
GATCCGGTACCGGATC ((((((....)))))) | -43.4 kcal/mol | 64.5 °C
GATCCGGTCCGGATC ((((((...)))))) | -40.6 kcal/mol | 59.8 °C
GATCCGGTCGCGGATC ((((((....)))))) | -36.7 kcal/mol | 60.2 °C
GATCCGGTTACGGATC ((((((....)))))) | -36.9 kcal/mol | 68.5 °C
GATCCGGTTTCGGATC ((((((....)))))) | -44.2 kcal/mol | 59.5 °C
GATCCGTAACCGGATC ((((((....)))))) | -39.2 kcal/mol | 55.7 °C
GATCCGTAAGCGGATC ((((((....)))))) | -35.3 kcal/mol | 59.3 °C
GATCCGTACTCGGATC ((((((....)))))) | -37.9 kcal/mol | 58.7 °C
GATCCGTAGCGGATC ((((((...)))))) | -35.6 kcal/mol | 56 °C
GATCCGTAGGCGGATC ((((((....)))))) | -41.3 kcal/mol | 59.2 °C
GATCCGTAGTCGGATC ((((((....)))))) | -36 kcal/mol | 57 °C
GATCCGTATACGGATC ((((((....)))))) | -45.4 kcal/mol | 62.1 °C
GATCCGTATTCGGATC ((((((....)))))) | -39.5 kcal/mol | 58.7 °C
GATCCGTCAACGGATC ((((((....)))))) | -35.9 kcal/mol | 62 °C
GATCCGTCCTCGGATC ((((((....)))))) | -48.3 kcal/mol | 58 °C
GATCCGTCTCCGGATC ((((((....)))))) | -39.8 kcal/mol | 58.4 °C
GATCCGTCTTCGGATC ((((((....)))))) | -40 kcal/mol | 59.4 °C
GATCCGTGAGCGGATC ((((((....)))))) | -35.6 kcal/mol | 65.9 °C
GATCCGTGCACGGATC ((((((....)))))) | -40.3 kcal/mol | 66.5 °C

Sequence | folding enthalpy [1] | Tm [2]
GATCCGTGTACGGATC ((((((....)))))) | -45 kcal/mol | 63.6 °C
GATCCGTGTGCGGATC ((((((....)))))) | -38.8 kcal/mol | 66.7 °C
GATCCGTGTTCGGATC ((((((....)))))) | -36.2 kcal/mol | 61.4 °C
GATCCGTTACGGATC ((((((...)))))) | -34.6 kcal/mol | 63.9 °C
GATCCGTTGACGGATC ((((((....)))))) | -39.1 kcal/mol | 61.8 °C
GATCCGTTGCCGGATC ((((((....)))))) | -46.8 kcal/mol | 58.4 °C
GATCCGTTTGCGGATC ((((((....)))))) | -37.7 kcal/mol | 62.3 °C
GATCCTAAAGAGGATC ((((((....)))))) | -31.3 kcal/mol | 46.1 °C
GATCCTAATCAGGATC ((((((....)))))) | -38.6 kcal/mol | 50.5 °C
GATCCTACAGAGGATC ((((((....)))))) | -29.6 kcal/mol | 50.4 °C
GATCCTAGACAGGATC ((((((....)))))) | -36.5 kcal/mol | 50.4 °C
GATCCTATAAGGATC ((((((...)))))) | -37.8 kcal/mol | 55.2 °C
GATCCTATCGAGGATC ((((((....)))))) | -27.1 kcal/mol | 51.9 °C
GATCCTATGAGGATC ((((((...)))))) | -34.7 kcal/mol | 53.7 °C
GATCCTATGTAGGATC ((((((....)))))) | -34.9 kcal/mol | 54.5 °C
GATCCTCAAAAGGATC ((((((....)))))) | -32.5 kcal/mol | 51.3 °C
GATCCTCACCAGGATC ((((((....)))))) | -38.6 kcal/mol | 50.9 °C
GATCCTCACGAGGATC ((((((....)))))) | -43.3 kcal/mol | 54.8 °C
GATCCTCAGAAGGATC ((((((....)))))) | -35.3 kcal/mol | 51 °C
GATCCTCATAAGGATC ((((((....)))))) | -34.4 kcal/mol | 52.6 °C
GATCCTCATGAGGATC ((((((....)))))) | -41.1 kcal/mol | 58.4 °C
GATCCTCCACAGGATC ((((((....)))))) | -36 kcal/mol | 50.8 °C
GATCCTCCCAGGATC ((((((...)))))) | -35.8 kcal/mol | 55.7 °C
GATCCTCCGAAGGATC ((((((....)))))) | -16.6 kcal/mol | 48.7 °C
